The values below come from ChEMBL document CHEMBL1123616, “Thromboxane synthase inhibitors. Synthesis and pharmacological activity of (R)-, (S)-, and (+/-)-2,2-dimethyl-6-[2-(1H-imidazol-1-yl)-1-[[(4-methoxyphenyl)- methoxy]methyl]ethoxy]hexanoic acids” (J Med Chem, 1987).

Holding throughout (format): functional
For assay [1], the target named is T1, Thromboxane-A synthase (Homo sapiens, UniProt P24557).
T1 sequence (P24557 whole entry): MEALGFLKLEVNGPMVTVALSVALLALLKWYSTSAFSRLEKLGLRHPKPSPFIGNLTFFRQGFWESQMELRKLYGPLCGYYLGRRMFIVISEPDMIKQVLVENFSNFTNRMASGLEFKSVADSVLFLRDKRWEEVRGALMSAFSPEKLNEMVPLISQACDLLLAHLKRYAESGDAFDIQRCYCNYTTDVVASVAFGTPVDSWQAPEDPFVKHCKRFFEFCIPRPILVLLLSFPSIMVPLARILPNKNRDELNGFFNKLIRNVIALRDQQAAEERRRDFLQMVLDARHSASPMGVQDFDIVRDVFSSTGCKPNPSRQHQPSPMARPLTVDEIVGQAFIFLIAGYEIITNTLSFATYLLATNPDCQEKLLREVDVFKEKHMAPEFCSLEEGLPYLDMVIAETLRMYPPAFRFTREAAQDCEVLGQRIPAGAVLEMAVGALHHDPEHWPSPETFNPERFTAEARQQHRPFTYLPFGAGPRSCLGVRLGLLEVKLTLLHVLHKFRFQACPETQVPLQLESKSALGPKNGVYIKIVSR
Briefly: Inhibition of Thromboxane B2 formation in collagen-stimulated human platelets in platelet rich plasma.

For assay [2], the system named is Cavia porcellus. Briefly: Inhibition of Collagen-induced Thromboxane (TXB2) in guinea pig whole blood ex vivo by oral 30 mg/kg administration of test compound. The gist of the method: (§1)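 Male Dunkin-Hartley guinea pigs (300-350 g), fasted overnight, dosed orally by gavage in 50% PEG 400/50% carboxymethylcellulose vehicle. Pentobarbitone anaesthesia 10 min before bleed at 1 h post-dose. Aortic blood was taken into citrate and stirred at 37 °C. Collagen (10 μg/mL) was added and incubated 5 min, then stopped with indomethacin. Plasma TxB2 was measured by RIA and normalized to 5.0×10^8 platelets/mL. Groups of ≥4 animals.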

The subject of assay [3] is Cavia porcellus. Briefly: Inhibition of Collagen-induced Thromboxane (TXB2) in guinea pig whole blood ex vivo after 1 hr of 30 mg/kg oral administration of compound. The gist of the method: as §1
Assay [4] deals with Cavia porcellus. Briefly: Inhibition of Collagen-induced serum Thromboxane (TXB2) in guinea pig whole blood ex vivo after 30 mg/kg oral administration of compound. In outline: as §1
Assay [5] relates to Cavia porcellus. Briefly: Inhibition of Collagen-induced Thromboxane (TXB2) in guinea pig whole blood ex vivo after 1 hr of 30 mg/kg oral administration of compound. The gist of the method: as §1
Assay [6] has as its system Cavia porcellus. Briefly: Inhibition of Collagen-induced Thromboxane (TXB2) generation in guinea pig whole blood ex vivo by oral 10 mg/kg administration of test compound. In outline:
as §1

For assay [7], the system named is Cavia porcellus. Briefly: Inhibition of Collagen-induced serum Thromboxane (TXB2) generation in guinea pig whole blood ex vivo after 10 mg/kg oral administration of compound. The gist of the method: as §1
Assay [8] concerns Cavia porcellus. Briefly: Dose-related effect was determined 1 hr after oral administration in guinea pig and expressed as ED50 value. In outline:
as §1

Assay [9] deals with Cavia porcellus. Briefly: Inhibition of Collagen-induced serum Thromboxane (TXB2) in guinea pig whole blood ex vivo after 10 mg/kg oral administration of compound. In outline:
as §1

Assay [10] relates to Cavia porcellus. Briefly: Inhibition of Collagen-induced Thromboxane (TXB2) in guinea pig whole blood ex vivo after 1 hr of 10 mg/kg oral administration of compound. In outline: as §1

Turning to `CCOC(=O)C(C)(C)CCCCOC(COCc1ccc(OC)cc1)Cn1ccnc1` (stereo unspecified), half-maximal inhibition in assay [1] (IC50) was put at 17600 nM. Further, the “Thromboxane B2 (TxB2)” value in assay [2] is 55 pg 0.1ml-1 500x10^3. In [3], this compound returned a 50% effective dose (ED50) of 6.7 mg/kg. For the same compound, in [4], the inhibition in vivo at 30 mg/kg worked out at 97%.

For the compound `COc1ccc(COCC(Cn2ccnc2)OCCCCCC(=O)O)cc1` (stereo unspecified), the half-maximal inhibitory concentration (IC50) in [1] turned out to be 560 nM. In assay [2], the “Thromboxane B2 (TxB2)” value is 130 pg 0.1ml-1 500x10^3. In [3], this compound returned a median effective dose (ED50) of 10.5 mg/kg. Besides, in assay [4], the inhibition in vivo at 30 mg/kg is 82%.

For the compound `COc1ccc(COCC(Cn2ccnc2)OCCCCC(=O)O)cc1` (stereo unspecified), in assay [1], the midpoint of inhibition, the IC50, lay at 730 nM. Also, the “Thromboxane B2 (TxB2)” value in assay [2] came out at 1047 pg 0.1ml-1 500x10^3. In [4], the inhibition in vivo at 30 mg/kg was determined as 43%.

`CCOC(=O)CCCCCOC(COCc1ccc(OC)cc1)Cn1ccnc1` (stereo unspecified): 120 nM corresponded to half-maximal inhibition in [1] (IC50). Besides, the “Thromboxane B2 (TxB2)” value in assay [2] was found to be 750 pg 0.1ml-1 500x10^3. The ED50 in assay [5] was 13.5 mg/kg. Moreover, in [4], the inhibition in vivo at 30 mg/kg is 63%.

Compound `CCOC(=O)CCCCCCC(COCc1ccc(OC)cc1)Cn1ccnc1` (stereo unspecified) displayed a half-inhibitory concentration (IC50) in assay [1] of 1000 nM. Moreover, the “Thromboxane B2 (TxB2)” value in [2] was 683 pg 0.1ml-1 500x10^3. The inhibition in vivo at 30 mg/kg in [4] stood at 53%.

The compound `COc1ccc(COC[C@@H](Cn2ccnc2)OCCCCC(C)(C)C(=O)O)cc1` displayed an IC50 in [1] of 420 nM. For the same compound, in assay [2], the “Thromboxane B2 (TxB2)” value was 572 pg 0.1ml-1 500x10^3. In assay [3], this compound registered a 50% effective dose (ED50) of 12 mg/kg. In assay [4], the inhibition in vivo at 30 mg/kg stood at 71%.

With `COc1ccc(COC[C@H](Cn2ccnc2)OCCCCC(C)(C)C(=O)O)cc1`, inhibition in assay [1] was half-maximal at 36 nM (IC50). The “Thromboxane B2 (TxB2)” value in assay [6] is recorded as 61.9 pg 0.1ml-1 500x10^3. In addition, the inhibition in vivo at 10 mg/kg in [7] came to 95%. In assay [8], this compound returned a median effective dose (ED50) of 1.4 mg/kg.

As to `COc1ccc(COCC(Cn2ccnc2)OCCCCCCC(C)(C)C(=O)O)cc1` (stereo unspecified), the IC50 in [1] was greater than 20000 nM.

As for `COc1ccc(COCC(Cn2ccnc2)OCCCCCCC(=O)O)cc1` (stereo unspecified), in assay [1], the IC50 was found to be 1890 nM. The “Thromboxane B2 (TxB2)” value in [2] was found to be 923 pg 0.1ml-1 500x10^3. Besides, the inhibition in vivo at 30 mg/kg in assay [4] was determined as 25%.

In assay [1], `COc1ccc(COCC(Cn2ccnc2)OCCC/C=C/C(=O)O)cc1` (stereo unspecified) came in with a concentration for half-maximal inhibition (IC50) of 8330 nM. In addition, the “Thromboxane B2 (TxB2)” value in assay [2] is recorded as 1302 pg 0.1ml-1 500x10^3. The inhibition in vivo at 30 mg/kg in assay [4] is 4%.

As for `CCOC(=O)CCCCOC(COCc1ccc(OC)cc1)Cn1ccnc1` (stereo unspecified), the midpoint of inhibition in assay [1], the IC50, lay at 750 nM. For the same compound, in [2], the “Thromboxane B2 (TxB2)” value is 2018 pg 0.1ml-1 500x10^3. The inhibition in vivo at 30 mg/kg in assay [4] was -11%.

For `CCOC(=O)CCCCCCOC(COCc1ccc(OC)cc1)Cn1ccnc1` (stereo unspecified), in [1], the concentration for half-maximal inhibition (IC50) stood at 4000 nM. Also, the “Thromboxane B2 (TxB2)” value in assay [2] turned out to be 2720 pg 0.1ml-1 500x10^3. Also, in [4], the inhibition in vivo at 30 mg/kg was determined as 33%.

As to `COc1ccc(COCC(CCCCCCC(=O)O)Cn2ccnc2)cc1` (stereo unspecified), half-maximal inhibition in assay [1] (IC50) was put at 1430 nM. In addition, the “Thromboxane B2 (TxB2)” value in assay [2] worked out at 1620 pg 0.1ml-1 500x10^3. For the same compound, the inhibition in vivo at 30 mg/kg in [4] is -18%.

`CCOC(=O)CCC/C=C/CC(COCc1ccc(OC)cc1)Cn1ccnc1` (stereo unspecified): the half-inhibitory concentration (IC50) in assay [1] was 390 nM. Besides, in [2], the “Thromboxane B2 (TxB2)” value came to 1265 pg 0.1ml-1 500x10^3. Also, the inhibition in vivo at 30 mg/kg in [4] is 23%.

As for `CCOC(=O)/C=C/CCCOC(COCc1ccc(OC)cc1)Cn1ccnc1` (stereo unspecified), the IC50 in assay [1] turned out to be 10000 nM.

Regarding `COc1ccc(COCC(Cn2ccnc2)OCCCCC(C)(C)C(=O)O)cc1` (racemic), the IC50 in assay [1] stood at 120 nM. Besides, the “Thromboxane B2 (TxB2)” value in assay [2] is on record as 153 pg 0.1ml-1 500x10^3. This compound also returned an ED50 in assay [3] of 3.4 mg/kg. In addition, the inhibition in vivo at 30 mg/kg in [4] came out at 87%.

In the case of `O=C(O)c1ccc(OCCn2ccnc2)cc1` [DAZOXIBEN], the “Thromboxane B2 (TxB2)” value in assay [2] worked out at 674 pg 0.1ml-1 500x10^3. Besides, the ED50 in [3] was determined as 9.3 mg/kg. Besides, the inhibition in vivo at 30 mg/kg in [4] amounted to 54%.

Regarding `COc1ccc2c(c1)c(CC(=O)O)c(C)n2C(=O)c1ccc(Cl)cc1` [INDOMETHACIN], in assay [9], the inhibition in vivo at 10 mg/kg stood at 99%. In [10], this compound came in with an ED50 at 10 mg/kg of less than 10 mg/kg. In addition, the “Thromboxane B2 (TxB2)” value in assay [6] is 27 pg 0.1ml-1 500x10^3.

As usually defined, the IC50 is the point on the concentration scale where inhibition reaches its midpoint. Broadly, the ED50 is the dose that gives a 50% effect, or the effect in half of the subjects. What is called inhibition in vivo is the relative decrease from the control value, in per cent.
